ChEMBL document CHEMBL1122314, “Acute effects of alkylating agents on canine renal function: specifically designed synthetic maleimides” (J Med Chem, 1983)
Calls of active or inactive are those of the source. The rule behind the calls is not given here.

Key:
[1] = Half life period with Glutathione (GSH); activity expressed in terms of rx, no rx means no reaction; format: ADME
Canis familiaris [2] = test: The changes in canine renal function that were monitored over the 2-h interval following 20 umol/kg renal arterial administration; no change; format: functional, organism-based; conditions: Canis lupus familiaris
[3] = Half life period with L-Lys; activity expressed in terms of rx, no rx means no reaction; format: ADME
Canis familiaris [4] = test: The changes in canine renal function that were monitored over the 2-h interval following 73 umol/kg intravenous administration.; format: functional, Canis lupus familiaris
Procedure, shortened: (§1)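 Dogs received the maleimide into the jugular vein at 73.0 or 146 µmol/kg over 10 min, dissolved in 0.9% saline with an equivalent amount of NaHCO3. Urine was collected in 10-min periods for 2 h. Read-outs were urine flow, urinary pH, GFR (inulin clearance), and Na, K (flame photometry) and Cl excretion. Each value is the change from the immediately preceding pretreatment period, analysed by Dunnett's test.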

Canis familiaris [5] = test: The changes in canine renal function that were monitored over the 2-h interval following 20 umol/kg renal arterial administration; NC=no change; format: functional, organism-based; conditions: Canis lupus familiaris
Canis familiaris [6] = test: The changes in canine renal function that were monitored over the 2-h interval following 146 umol/kg intravenous administration.; format: functional, Canis lupus familiaris; procedure, shortened: as §1

Row | SMILES | Change (Canis familiaris [2]) | other results
1 | CC1=C(C)C(=O)N(c2ccc(C(=O)NCC(=O)O)cc2)C1=O | inactive | T1/2 [1]: No RX; T1/2 [3]: No RX
2 | CC1=CC(=O)N(c2ccc(C(=O)O)cc2)C1=O | inactive | 
3 | O=C(O)c1ccc(N2C(=O)C=CC2=O)cc1 | inactive | 
4 | O=C(O)CNC(=O)c1ccc(N2C(=O)C=CC2=O)cc1 |  | Change (Canis familiaris [4]): ~-5; Change (Canis familiaris [5]): inactive
5 | CC1=CC(=O)N(c2ccc(C(=O)O)cc2C)C1=O | inactive | Change (Canis familiaris [6]): 5
6 | CC1=CC(=O)N(c2ccc(C(=O)NCC(=O)O)cc2)C1=O | inactive | 
7 | CC1=C(C)C(=O)N(c2ccc(C(=O)O)cc2)C1=O | inactive | 
